The source made the active and inactive calls. The calls are words filed in the database; no cut-off is given here. Square brackets hold non-standard residues; d marks the D form. Peptide text beside a SMILES is read from it. * marks the point of attachment. Nle = CCCC[C@H](N)C(=O)O; Bz = O=C(c1ccccc1)*
Legend:
[1] = Inhibition of Dengue virus NS2B-NS3 protease expressed in Escherichia coli BL 21 (DE3) using Abz-Nle-Lys-Arg-Arg-Ser-3-(NO2)Tyr as substrate assessed as enzyme-substrate-inhibitor complex by Cornish-Bowden plot analysis
Outline: (§1)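 DEN2 NS2B–NS3 FRET assay run at inhibitor 0–6 μM (prior-series compounds 5–50 μM) and substrate 50, 100, 150 and 200 μM, in triplicate, with inner-filter correction. Ki from Dixon plots (1/v vs [I]) and Ki′ from Cornish-Bowden plots (S/v vs [I]). Inhibition mode assigned from these plots.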

[2] = Inhibition of Dengue virus NS2B-NS3 protease expressed in Escherichia coli BL 21 (DE3) using Abz-Nle-Lys-Arg-Arg-Ser-3-(NO2)Tyr as substrate after 15 mins
Dengue virus [3] = assay: Competitive inhibition of Dengue virus NS2B-NS3 protease expressed in Escherichia coli BL 21 (DE3) using Abz-Nle-Lys-Arg-Arg-Ser-3-(NO2)Tyr as substrate by Cornish-Bowden plot analysis; outline: as §1
Dengue virus [4] = assay: Inhibition of Dengue virus NS2B-NS3 protease expressed in Escherichia coli BL 21 (DE3) using Abz-Nle-Lys-Arg-Arg-Ser-3-(NO2)Tyr as substrate at 50 uM after 15 mins
[5] = Inhibition of Dengue virus NS2B-NS3 protease expressed in Escherichia coli BL 21 (DE3) using Abz-Nle-Lys-Arg-Arg-Ser-3-(NO2)Tyr as substrate assessed as enzyme-inhibitor complex by Cornish-Bowden plot analysis; details: in the assay text read “Dixon plot” for “Cornish-Bowden plot”; outline: as §1
[6] = molecular target: Prothrombin (Homo sapiens) (UniProt P00734); assay: Inhibition of thrombin (unknown origin) using Boc-Val-Pro-Arg-AMC as substrate at 25 uM after 10 mins by continuous fluorimetric assay
Outline: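 Thrombin (10 nM) preincubated 15 min with inhibitor (25 μM final) in 50 mM Tris-HCl pH 7.5, 150 mM NaCl, 0.05% Tween 20. Boc-Val-Pro-Arg-AMC then added to 50 μM (Km 16 μM). Fluorescence (ex 355 nm, em 460 nm) followed for 10 min as slope. Triplicate; percent inhibition versus no-inhibitor control.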

West Nile virus = assay: Inhibition of West Nile virus NS2B-NS3 protease expressed in Escherichia coli BL 21 (DE3) using Abz-Gly-Leu-Lys-Arg-Gly-Gly-3-(NO2)Tyr as substrate at 50 uM after 15 mins
Huh-7 = assay: Cytotoxicity against human HuH7 cells at <50 uM after 48 hrs by firefly reporter assay; type: cell-based; details: huh-7, 48 h
Outline: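 Uninfected Huh-7 cells stably expressing firefly luciferase, seeded 5000/well and incubated overnight at 37 °C. Compound added at 1.56–50 μM, plus 100, 200 and 400 μM, then incubated as for infected cells (further 48 h after the 4 h point). Firefly luminescence read with 70 μM luciferin and 2 mM ATP. Mean of three wells as percent of DMSO control.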

[7] = Permeability of the compound by PAMPA; type: ADME; details: read-out: permeability
Outline: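 PAMPA with precoated trilayer lipid/oil/lipid membranes, donor wells holding 200 μM compound in PBS pH 7.4 (2% DMSO final), in triplicate. Incubated 5 h at room temperature. Donor and acceptor concentrations determined by UV plate reader or HPLC-UV against calibration curves. Pe and mass retention R calculated.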

Dengue virus [8] = assay: Mixed type inhibition of Dengue virus NS2B-NS3 protease expressed in Escherichia coli BL 21 (DE3) using Abz-Nle-Lys-Arg-Arg-Ser-3-(NO2)Tyr as substrate by Cornish-Bowden plot analysis; outline: as §1
dengue virus type 2 [9] = assay: Antiviral activity against Dengue virus 2 infected in human Huh-7 cells assessed as inhibition of virus-induced plaque formation at 50 uM after 48; type: functional, organism-based
Outline: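 Huh-7 cells seeded in 12-well plates and pretreated with compound (50 μM) for 4 h. Infected for 1 h with dengue reporter virus (MOI 5) in the presence of compound, then medium replaced with compound-containing DMEM. Supernatant harvested at 48 h and filtered. Titer determined by plaque assay on Vero cells. Mean ± SD of three independent experiments.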

dengue virus type 2 [10] = assay: Antiviral activity against Dengue virus 2 infected in human Huh-7 cells assessed as inhibition of viral replication after 48 hrs by luciferase reporter gene assay; type: functional, organism-based; details: Huh-7, 48 h
Outline: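 Huh-7 cells seeded 5000/well, incubated overnight at 37 °C, then given compound (1.56–50 μM final, 2-fold series in DMEM with 10% FCS). Dengue 2 renilla luciferase reporter virus (MOI 10) added 4 h later. After 48 h at 37 °C, cells lysed and renilla luminescence read with coelenterazine. At least four wells per concentration, expressed relative to DMSO control. EC50 by nonlinear regression.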

| SMILES | IC50 [2] [µM] | inhibition (Dengue virus [3]) | inhibition (Dengue virus [4]) [%] | inhibition [6] | inhibition (West Nile virus) [%] | Papp [7] [×10⁻⁶ cm/s] | inhibition (Dengue virus [8]) | EC50 (dengue virus type 2 [10]) [µM] | Ki [1] [µM] | Ki [5] [µM] | Activity (Huh-7) | inhibition (dengue virus type 2 [9]) |
| --- | --- | --- | --- | --- | --- | --- | --- | --- | --- | --- | --- | --- |
| CCCC[C@H](NC(=O)[C@H](CCCCN)NC(=O)[C@H](CCCNC(=N)N)NC(=O)c1cccs1)C(N)=O | 14.1 | Active | 71.1 | inactive | 14.7 |  |  |  | > 50 | 14.5 | Non-toxic | inactive |
| CCCC[C@H](NC(=O)[C@H](CCCCN)NC(=O)[C@H](CCCNC(=N)N)NC(=O)c1ccc(/C=C2\SC(=S)N(C)C2=O)cc1)C(N)=O |  |  | 89 | 14.8% | 35 |  |  | > 50 |  |  | Non-toxic |  |
| CCCC[C@H](NC(=O)[C@H](CCCCN)NC(=O)[C@H](CCCNC(=N)N)NC(=O)/C=C/c1ccccc1)C(N)=O | 10.5 | Active | 82.9 | inactive | 13.8 | 1.26 |  |  | > 50 | 6.9 | Non-toxic |  |
| CCCC[C@H](NC(=O)[C@H](CCCN)NC(=O)[C@H](CCCNC(=N)N)NC(=O)c1ccc(/C=C2\SC(=O)N(Cc3ccccc3)C2=O)cc1)C(N)=O |  |  | 74.5 | 14.3% | 45 |  |  | 26.8 |  |  | Non-toxic | inactive |
| CCCC[C@H](NC(=O)[C@H](CCCCN)NC(=O)[C@H](CCCNC(=N)N)NC(=O)c1ccccc1)C(N)=O (Bz-Arg-Lys-[Nle]-NH2) | 13.3 | Active | 68.1 | 5.5% | 7.7 |  |  |  | > 50 | 11.2 | Non-toxic |  |
| CCCC[C@H](NC(=O)[C@H](CCCCN)NC(=O)[C@H](CCCNC(=N)N)NC(=O)/C=C1\SC(=S)N(Cc2ccc(OC)cc2)C1=O)C(N)=O |  |  | 40.9 | 24.7% | 15.3 |  |  | 26 |  |  | Non-toxic |  |
| CCCC[C@H](NC(=O)[C@H](CCCCN)NC(=O)[C@H](CCCNC(=N)N)NC(=O)c1ccc(/C=C2\SC(=S)NC2=O)cc1)C(N)=O |  |  | 87.1 | 13.9% | 48.7 |  |  | > 50 |  |  | Non-toxic |  |
| C=CCN1C(=O)/C(=C/c2ccc(C(=O)N[C@@H](CCCNC(=N)N)C(=O)N[C@@H](CCCCN)C(=O)N[C@@H](CCCC)C(N)=O)cc2)SC1=S |  |  | 96 | inactive | 54.6 | 0.42 |  | 31.3 |  |  | Non-toxic |  |

More lines, in order of falling IC50 [2], values ahead:

| IC50 [2] [µM] | inhibition (Dengue virus [3]) | inhibition (Dengue virus [4]) [%] | inhibition [6] | inhibition (West Nile virus) [%] | Papp [7] [×10⁻⁶ cm/s] | inhibition (Dengue virus [8]) | EC50 (dengue virus type 2 [10]) [µM] | SMILES | Ki [1] [µM] | Ki [5] [µM] | Activity (Huh-7) | inhibition (dengue virus type 2 [9]) |
| --- | --- | --- | --- | --- | --- | --- | --- | --- | --- | --- | --- | --- |
| 6.4 | Active | 84.6 | inactive | 15.6 |  |  |  | CCCC[C@H](NC(=O)[C@H](CCCCN)NC(=O)[C@H](CCCNC(=N)N)NC(=O)c1ccc(/C=C/C(N)=O)cc1)C(N)=O | > 50 | 8.2 | Non-toxic |  |
| 6.2 | Active | 97.3 | 11.3% | 64.7 | 1.61 |  | 35.5 | CCCC[C@H](NC(=O)[C@H](CCCCN)NC(=O)[C@H](CCCNC(=N)N)NC(=O)c1ccc(/C=C2\SC(=S)N(CCCC)C2=O)cc1)C(N)=O | > 10 | 4.7 |  |  |
| 6.1 | Active | 99.8 | inactive | 97.7 | 2.31 |  | 30.3 | CCCC[C@H](NC(=O)[C@H](CCCCN)NC(=O)[C@H](CCCNC(=N)N)NC(=O)c1ccc(/C=C2\SC(=S)N(C3CCCC3)C2=O)cc1)C(N)=O | > 10 | 3.6 |  |  |
| 5.3 | Active | 88.5 | 13.4% | 28 | 1.11 |  |  | CCCC[C@H](NC(=O)[C@H](CCCCN)NC(=O)[C@H](CCCNC(=N)N)NC(=O)c1ccc(/C=C(\C#N)C(=O)NC2CC2)cc1)C(N)=O | > 50 | 4 | Non-toxic | inactive |
| 4.8 | Active | 97.6 | 9.3% | 66.7 |  |  |  | CCCC[C@H](NC(=O)[C@H](CCCCN)NC(=O)[C@H](CCCNC(=N)N)NC(=O)c1ccc(/C=C2\SC(=O)N(Cc3ccc(C)cc3)C2=O)cc1)C(N)=O | > 10 | 3.1 |  |  |
| 4.8 | Active | 97.6 | 16.8% | 41.4 |  |  |  | CCCC[C@H](NC(=O)[C@H](CCCCN)NC(=O)[C@H](CCCNC(=N)N)NC(=O)c1ccc(/C=C2\SC(=O)N(CCOC(C)=O)C2=O)cc1)C(N)=O | > 10 | 3.6 |  |  |
| 3.5 | Active | 100 | 18.4% | 52.4 | 1.18 |  | > 50 | CCCC[C@H](NC(=O)[C@H](CCCCN)NC(=O)[C@H](CCCNC(=N)N)NC(=O)c1ccc(/C=C2\SC(=O)N(CCCC)C2=O)cc1)C(N)=O | > 10 | 3.4 |  |  |
| 3.4 | Active | 98.4 | 9.1% | 51.1 | 1.69 |  |  | CCCC[C@H](NC(=O)[C@H](CCCCN)NC(=O)[C@H](CCCNC(=N)N)NC(=O)c1ccc(/C=C2\SC(=O)N(C3CCCCC3)C2=O)cc1)C(N)=O | > 10 | 2.3 |  |  |
| 3.3 | Active | 97 | 12.3% | 47.2 |  |  |  | CCCC[C@H](NC(=O)[C@H](CCCCN)NC(=O)[C@H](CCCNC(=N)N)NC(=O)c1ccc(/C=C2\SC(=O)N(Cc3ccc(OC)cc3)C2=O)cc1)C(N)=O | > 10 | 2.2 |  |  |
| 3.2 |  | 99.4 | 18% | 88.2 | 1.11 | Active | 41.1 | CCCC[C@H](NC(=O)[C@H](CCCCN)NC(=O)[C@H](CCCNC(=N)N)NC(=O)c1ccc(/C=C2\SC(=O)N(Cc3ccc(Cl)cc3)C2=O)cc1)C(N)=O | 5.4 | 2.2 | Non-toxic | inactive |
| 2.9 |  | 99.4 | 20.3% | 63.7 | 0.43 | Active |  | CCCC[C@H](NC(=O)[C@H](CCCCN)NC(=O)[C@H](CCCNC(=N)N)NC(=O)c1ccc(/C=C2\SC(=O)N(Cc3ccc(F)cc3)C2=O)cc1)C(N)=O | 5.2 | 1.5 |  |  |
| 2.5 |  | 98.2 | 16% | 51.8 | 0.44 | Active | 44.9 | CCCC[C@H](NC(=O)[C@H](CCCCN)NC(=O)[C@H](CCCNC(=N)N)NC(=O)c1ccc(/C=C2\SC(=O)N(C3CCCC3)C2=O)cc1)C(N)=O | 7.9 | 1.8 |  |  |
